Experimental data published in ChEMBL document CHEMBL4041465, “Synthesis, characterization and molecular docking studies of substituted 4-coumarinylpyrano[2,3-c]pyrazole derivatives as potent antibacterial and anti-inflammatory agents” (2017).
Converted amounts (≈) assume the structure as drawn.

How the values were obtained:
Pseudomonas aeruginosa = experiment: Antibacterial activity against Pseudomonas aeruginosa MTCC 25668 after 24 hrs by broth microdilution method; type: functional; details: MTCC 25668, 24 h
Summary of the method: (§1)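 Broth tube dilution MIC in Brain Heart Infusion broth, triplicate per strain. Strains were subcultured at 35 °C for 48 h, then log-phase inoculum was grown from 3–5 colonies at 35 °C for 2–6 h and adjusted to 0.5 McFarland. […] serial dilutions were made over 10 tubes, with a media-plus-culture tube as negative control. Incubation was 24 h at 37 °C, and growth was read as turbidity.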

Staphylococcus aureus = experiment: Antibacterial activity against Staphylococcus aureus MTCC 12598 after 24 hrs by broth microdilution method; type: functional; details: MTCC 12598, 24 h; summary of the method: as §1
Enterococcus faecalis = experiment: Antibacterial activity against Enterococcus faecalis MTCC 35550 after 24 hrs by broth microdilution method; type: functional; details: MTCC 35550, 24 h; summary of the method: as §1
Escherichia coli = experiment: Antibacterial activity against Escherichia coli MTCC 443 after 24 hrs by broth microdilution method; type: functional; details: MTCC 443, 24 h; summary of the method: as §1
[1] = In vitro anti-inflammatory activity using hen egg assessed as inhibition of heat-induced egg albumin denaturation at 31.25 ug/ml incubated at 37 +/- 2 degC for 15 mins followed by incubation at 70 degC for 5 mins by UV spectrophotometric method relative to control; type: functional
Summary of the method: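 The 5 mL mix held 0.2 mL fresh hen egg albumin, 2.8 mL PBS pH 6.4 and 2 mL test solution, with water in place of test solution as control. It was held 15 min at 37±2 °C, heated 5 min at 70 °C and cooled, then absorbance was read at 660 nm against a vehicle blank. % inhibition = 100×(Abs control − Abs sample)/Abs control.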

[2] = Potency index, ratio of compound effect to aceclofenac effect for in vitro anti-inflammatory activity using hen egg assessed as inhibition of heat-induced egg albumin denaturation

Compound	MIC (Pseudomonas aeruginosa)	MIC (Staphylococcus aureus)	MIC (Enterococcus faecalis)	MIC (Escherichia coli)	inhibition [1]	Ratio [2]
Cc1ccc2oc(=O)cc(C3CC(=O)Oc4[nH]nc(C)c43)c2c1 (stereo unspecified)	12.5 µg/mL (≈ 40.3 µM)	6.25 µg/mL (≈ 20.1 µM)	12.5 µg/mL (≈ 40.3 µM)	3.12 µg/mL (≈ 10.1 µM)	16%	–
Cc1n[nH]c2c1C(c1cc(=O)oc3c1ccc1ccccc13)C(C#N)=C(N)O2 (stereo unspecified)	25 µg/mL (≈ 67.5 µM)	6.25 µg/mL (≈ 16.9 µM)	12.5 µg/mL (≈ 33.8 µM)	25 µg/mL (≈ 67.5 µM)	14.4%	–
Cc1n[nH]c2c1C(c1cc(=O)oc3ccc(Cl)cc13)C(C#N)=C(N)O2 (stereo unspecified)	12.5 µg/mL (≈ 35.2 µM)	3.12 µg/mL (≈ 8.81 µM)	6.25 µg/mL (≈ 17.6 µM)	3.12 µg/mL (≈ 8.81 µM)	28%	–
Cc1ccc2c(C(CC(=O)O)c3c(C)n[nH]c3O)cc(=O)oc2c1 (stereo unspecified)	12.5 µg/mL (≈ 38.1 µM)	3.12 µg/mL (≈ 9.52 µM)	6.25 µg/mL (≈ 19 µM)	6.25 µg/mL (≈ 19 µM)	40.6%	–
Cc1n[nH]c(O)c1C(CC(=O)O)c1cc(=O)oc2ccc(Cl)cc12 (stereo unspecified)	50 µg/mL (≈ 143 µM)	1.56 µg/mL (≈ 4.47 µM)	6.25 µg/mL (≈ 17.9 µM)	25 µg/mL (≈ 71.7 µM)	42.6%	10
CCOC(=O)C1=C(N)Oc2[nH]nc(C)c2C1c1cc(=O)oc2ccc(Cl)cc12 (stereo unspecified)	50 µg/mL (≈ 124 µM)	3.12 µg/mL (≈ 7.78 µM)	6.25 µg/mL (≈ 15.6 µM)	6.25 µg/mL (≈ 15.6 µM)	39.1%	–
CCOC(=O)C1=C(N)Oc2[nH]nc(C)c2C1c1cc(=O)oc2cc(C)ccc12 (stereo unspecified)	12.5 µg/mL (≈ 32.8 µM)	3.12 µg/mL (≈ 8.19 µM)	25 µg/mL (≈ 65.6 µM)	3.12 µg/mL (≈ 8.19 µM)	28.7%	–
O=C(O)c1cn(C2CC2)c2cc(N3CCNCC3)c(F)cc2c1=O [CIPROFLOXACIN]	–	–	6.25 µg/mL (≈ 18.9 µM)	3.12 µg/mL (≈ 9.43 µM)	–	–
Cc1ccc2oc(=O)cc(C3C(C#N)=C(N)Oc4[nH]nc(C)c43)c2c1 (stereo unspecified)	12.5 µg/mL (≈ 37.4 µM)	6.25 µg/mL (≈ 18.7 µM)	12.5 µg/mL (≈ 37.4 µM)	12.5 µg/mL (≈ 37.4 µM)	10.3%	–
Cc1ccc2c(C3CC(=O)Oc4[nH]nc(C)c43)cc(=O)oc2c1 (stereo unspecified)	6.25 µg/mL (≈ 20.1 µM)	6.25 µg/mL (≈ 20.1 µM)	6.25 µg/mL (≈ 20.1 µM)	12.5 µg/mL (≈ 40.3 µM)	15.8%	–
Cc1n[nH]c(O)c1C(CC(=O)O)c1cc(=O)oc2c1ccc1ccccc12 (stereo unspecified)	12.5 µg/mL (≈ 34.3 µM)	6.25 µg/mL (≈ 17.2 µM)	12.5 µg/mL (≈ 34.3 µM)	6.25 µg/mL (≈ 17.2 µM)	39.8%	–
Cc1ccc2oc(=O)cc(C(CC(=O)O)c3c(C)n[nH]c3O)c2c1 (stereo unspecified)	25 µg/mL (≈ 76.1 µM)	3.12 µg/mL (≈ 9.52 µM)	6.25 µg/mL (≈ 19 µM)	12.5 µg/mL (≈ 38.1 µM)	37.4%	–
Cc1n[nH]c2c1C(c1cc(=O)oc3ccc(Cl)cc13)CC(=O)O2 (stereo unspecified)	12.5 µg/mL (≈ 37.8 µM)	6.25 µg/mL (≈ 18.9 µM)	12.5 µg/mL (≈ 37.8 µM)	6.25 µg/mL (≈ 18.9 µM)	3.27%	–
O=C(O)COC(=O)Cc1ccccc1Nc1c(Cl)cccc1Cl	–	–	–	–	5.5%	–

Second part, led by results:

MIC (Pseudomonas aeruginosa)	MIC (Staphylococcus aureus)	MIC (Enterococcus faecalis)	MIC (Escherichia coli)	Compound	inhibition [1]	Ratio [2]
6.25 µg/mL (≈ 16.4 µM)	3.12 µg/mL (≈ 8.19 µM)	6.25 µg/mL (≈ 16.4 µM)	12.5 µg/mL (≈ 32.8 µM)	CCOC(=O)C1=C(N)Oc2[nH]nc(C)c2C1c1cc(=O)oc2ccc(C)cc12 (stereo unspecified)	24.8%	–
3.12 µg/mL (≈ 9.35 µM)	6.25 µg/mL (≈ 18.7 µM)	12.5 µg/mL (≈ 37.4 µM)	0.78 µg/mL (≈ 2.33 µM)	Cc1ccc2c(C3C(C#N)=C(N)Oc4[nH]nc(C)c43)cc(=O)oc2c1 (stereo unspecified)	7.6%	–
6.25 µg/mL (≈ 18 µM)	12.5 µg/mL (≈ 36.1 µM)	12.5 µg/mL (≈ 36.1 µM)	12.5 µg/mL (≈ 36.1 µM)	Cc1n[nH]c2c1C(c1cc(=O)oc3c1ccc1ccccc13)CC(=O)O2 (stereo unspecified)	1.89%	–
6.25 µg/mL (≈ 15.7 µM)	1.56 µg/mL (≈ 3.93 µM)	3.12 µg/mL (≈ 7.86 µM)	6.25 µg/mL (≈ 15.7 µM)	CCOC(=O)C1=C(N)Oc2[nH]nc(C)c2C1c1cc(=O)oc2ccc(OC)cc12 (stereo unspecified)	51.4%	10
1.56 µg/mL (≈ 4.45 µM)	3.12 µg/mL (≈ 8.92 µM)	12.5 µg/mL (≈ 35.7 µM)	6.25 µg/mL (≈ 17.8 µM)	COc1ccc2oc(=O)cc(C3C(C#N)=C(N)Oc4[nH]nc(C)c43)c2c1 (stereo unspecified)	19.1%	–
6.25 µg/mL (≈ 18.2 µM)	0.78 µg/mL (≈ 2.27 µM)	1.56 µg/mL (≈ 4.53 µM)	3.12 µg/mL (≈ 9.08 µM)	COc1ccc2oc(=O)cc(C(CC(=O)O)c3c(C)n[nH]c3O)c2c1 (stereo unspecified)	63.1%	10
6.25 µg/mL (≈ 15 µM)	3.12 µg/mL (≈ 7.49 µM)	12.5 µg/mL (≈ 29.9 µM)	6.25 µg/mL (≈ 15 µM)	CCOC(=O)C1=C(N)Oc2[nH]nc(C)c2C1c1cc(=O)oc2c1ccc1ccccc12 (stereo unspecified)	37.6%	–
6.25 µg/mL (≈ 19.2 µM)	3.12 µg/mL (≈ 9.58 µM)	6.25 µg/mL (≈ 19.2 µM)	6.25 µg/mL (≈ 19.2 µM)	COc1ccc2oc(=O)cc(C3CC(=O)Oc4[nH]nc(C)c43)c2c1 (stereo unspecified)	29.3%	–
